MrgX1 antagonist = human MrgX1 receptor antagonism, primary screen; AID 588676; 310,000 tested, 1.3% active; MRGX1-HEK293 calcium flux, Fluo-4, BAM8-22 antagonism; active compounds read low; Q96LB2; B-score at 10 µM;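 active means calcium-response B-score plate-corrected more than 3 library SD below zero, starting fluorescence within 5 deviations, no agonist response on first addition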;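 further: peak minus trough fluorescence over baseline after final BAM8-22 challenge near maximal dose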
Target sequence (Q96LB2 whole entry, looked up): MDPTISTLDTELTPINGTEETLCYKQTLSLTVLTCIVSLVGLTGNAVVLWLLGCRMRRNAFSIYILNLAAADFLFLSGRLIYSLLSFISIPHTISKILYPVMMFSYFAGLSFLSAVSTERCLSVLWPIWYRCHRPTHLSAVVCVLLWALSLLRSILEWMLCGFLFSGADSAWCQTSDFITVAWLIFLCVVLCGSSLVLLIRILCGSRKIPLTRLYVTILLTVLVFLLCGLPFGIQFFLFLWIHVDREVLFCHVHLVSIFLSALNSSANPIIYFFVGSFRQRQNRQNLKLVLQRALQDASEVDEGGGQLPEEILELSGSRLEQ
MrgX1 agonist = agonists of human MrgX1 receptor; 310,000 tested, 0.44% active; AID 588627; MrgX1-HEK293 cells, Fluo-4 calcium fluorescence, agonist mode; active compounds read high; B-score at 10 µM;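 active means calcium response B-score plate-corrected fluorescence ratio at least 3 library SD, with starting fluorescence B-score inside 5 SD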
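Material: HEK293 cells stably expressing human MrgX1 receptor | Quantity: 15,000 cells per well | Times: Cells plated overnight, dye loaded 0.5 h 37 °C, 0.5 h room temperature | Measured by: Kinetic Fluo-4 NW fluorescence of intracellular calcium | Control set: Positive and negative controls per plate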
MrgX1 PAM = allosterically activates human MrgX1 receptor signaling. MrgX1-HEK293, Fluo-4 calcium flux, FDSS; active compounds read high. B-score at 10 µM. 310,000 tested, 0.63% active;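 active means plate-corrected calcium response at least 3 library SD above typical, normal starting fluorescence, not activating the receptor alone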;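 further: compound read alongside a low EC10 to EC30 dose of BAM8-22 agonist; peak minus trough fluorescence over baseline measured at the second addition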
RGS4 block = human RGS4 inhibition; 310,000 tested, 0.45% active; HEK293 M3R/RGS4 inducible, Fluo-4 calcium flux; active compounds read high; triggered by carbachol at its EC20; B-score at 10 µM; P49798;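 active means B-score, a plate-corrected calcium signal, over three deviations above library mean, with baseline fluorescence within five deviations of library mean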;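 further: RGS4 expression induced by doxycycline in cells with stable M3 receptor; B-score is computed from the integrated fluorescence ratio over baseline after carbachol; higher B-score means a larger calcium signal and so more RGS4 inhibition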
Target sequence (P49798 whole entry, looked up): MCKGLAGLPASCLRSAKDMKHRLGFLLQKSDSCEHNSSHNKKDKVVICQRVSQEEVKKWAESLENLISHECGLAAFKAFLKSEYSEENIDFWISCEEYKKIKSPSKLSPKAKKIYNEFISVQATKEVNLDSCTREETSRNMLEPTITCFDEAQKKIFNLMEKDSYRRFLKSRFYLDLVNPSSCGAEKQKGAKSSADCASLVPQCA
RGS4 act = RGS4 potentiation or activation; B-score at 10 µM; HEK293 M3R/inducible RGS4, carbachol calcium flux Fluo4; active compounds read low; 310,000 tested, 0.92% active;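 active means B-score of the integrated calcium signal more than 4 SD below the library mean, with starting fluorescence not abnormally high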;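 further: negative B-score means reduced calcium response which marks RGS4 activation or potentiation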
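Detection: kinetic calcium fluorescence imaging with Fluo4-AM dye, 2 µM / Material: HEK293 cells with stable M3R and inducible RGS4 / Schedule: recording 10 s baseline at 1 Hz, 100 s post-agonist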
MrgX1 ag confirm = reconfirmed activator of human MrgX1 receptor signaling. shares compounds with MrgX1 agonist. MrgX1-HEK293, Fluo-4 calcium fluorescence, FDSS. activation, % at 10 µM. 600 tested, 78% active;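 active means calcium signal rise, corrected for plate position, at least 3 library SD high, with starting brightness within 5 such deviations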
HEK293 Ca flux = MrgX1 antagonist counter-screen hit in parental HEK293 cells; 4,000 tested, 2% active; shares compounds with MrgX1 antagonist; Fluo-4 calcium fluorescence, FDSS; fluorescence ratio F(max-min)/F0 at 10 µM;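 active means duplicate-averaged calcium fluorescence ratio at least three times the standard deviation of buffer wells, a nonspecific response in parental cells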
HEK293 Ca counter = activity in parental HEK293 cells without MrgX1; fluorescence ratio F(max-min)/F0 at 10 µM; 4,000 tested, 0.4% active; shares compounds with MrgX1 antagonist; parental HEK293 calcium flux, Fluo-4 fluorescence ratio; active compounds read high;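 active means calcium fluorescence ratio, averaged over duplicates, at least 3 SD of the buffer-well ratio, meaning a nonspecific response in receptor-free cells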;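 further: untransfected parental HEK293 lacking MrgX1 used as counterscreen for MrgX1 allosteric activators; fluorescence change taken during the second addition on a kinetic imager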
HEK293 Ca cntr2 = MrgX1 activator counter-screen hit in parental HEK293 cells; shares compounds with MrgX1 antagonist; AID 624115; fluorescence ratio F(max-min)/F0 at 10 µM; Fluo-4 calcium fluorescence (FDSS); active compounds read high; 4,000 tested, 8.7% active;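 active means calcium fluorescence ratio at least three times the spread of buffer wells, meaning a non-specific response in parental cells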
Each line names hits and unclear results; the compound was inactive in the other large screens (follow-up assays come after a bar, where shown). This is a sample that favours compounds with a hit; in the whole collection about 3.5% have one here.

COC(=O)C1=NN(C(=O)c2ccccc2)C(C)(O)C1 (centres undefined)	none
CSCCC(NC(=O)c1ccco1)C(=O)OC(C)C(=O)NC(=O)NC1CCCCC1 (centres undefined)	MrgX1 agonist 92 | MrgX1 ag confirm 397% | HEK293 Ca flux inactive | HEK293 Ca counter inactive | HEK293 Ca cntr2 86
COc1ccc(Cl)cc1NC(=O)CSc1nnc(Cc2ccc(C)cc2)c(=O)[nH]1	MrgX1 agonist 36 | MrgX1 ag confirm 160% | HEK293 Ca flux inactive | HEK293 Ca counter inactive | HEK293 Ca cntr2 inactive
OCCn1nc(-c2ccccc2)cc1-c1ccccc1	MrgX1 agonist 32 | MrgX1 ag confirm inactive | HEK293 Ca flux inactive | HEK293 Ca counter inactive | HEK293 Ca cntr2 inactive
CN1CCC(Oc2ccccc2Sc2ccc(C(F)(F)F)cc2)CC1	none
N#Cc1ccc(N/N=C/c2ccccc2)c([N+](=O)[O-])c1	none
COc1cc(C(=O)N2CCN(C(=O)c3cc(-c4ccc(Br)cc4)n[nH]3)CC2)cc(OC)c1OC	none
O=C(Nc1nccs1)C1CCN(S(=O)(=O)c2ccccc2)CC1	none
Oc1c(C=NCc2ccc(F)cc2)[nH]c2ccc(Br)c(Cl)c12	MrgX1 agonist 27, RGS4 block 5.7 | MrgX1 ag confirm 332% | HEK293 Ca flux inactive | HEK293 Ca counter inactive | HEK293 Ca cntr2 71
Clc1ccc(N=c2ssnc2Cl)cc1	none
NC(=O)CC(NC(=O)Cc1ccc(Cl)cc1)c1ccc(NC2CCCCCC2)c([N+](=O)[O-])c1 (centres undefined)	none
COc1ccc(S(=O)(=O)CC(=O)c2cc3cc(Br)ccc3oc2=O)cc1	MrgX1 agonist 70.3 | MrgX1 ag confirm 325.9% | HEK293 Ca flux inactive | HEK293 Ca counter inactive | HEK293 Ca cntr2 61.4
COc1ccc(C(=O)NC(=S)NNC(=O)c2c(-c3ccccc3)noc2C)cc1OC	MrgX1 agonist 81.1 | MrgX1 ag confirm 222.2% | HEK293 Ca flux inactive | HEK293 Ca counter inactive | HEK293 Ca cntr2 51.5
C=CCNc1ncnc2c1[nH]c1ccc(Cl)cc12	MrgX1 agonist 65.5 | MrgX1 ag confirm 353.0% | HEK293 Ca flux inactive | HEK293 Ca counter inactive | HEK293 Ca cntr2 59.1
COc1ccc(/C(O)=C/c2nc3ccc(C(=O)NCCc4cccc(C)c4)cc3[nH]c2=O)cc1OC	MrgX1 agonist 28 | MrgX1 ag confirm inactive | HEK293 Ca flux inactive | HEK293 Ca counter inactive | HEK293 Ca cntr2 inactive
Cc1cc(-c2csc(N)n2)c(C)n1C	MrgX1 agonist 31 | MrgX1 ag confirm 150% | HEK293 Ca flux inactive | HEK293 Ca counter inactive | HEK293 Ca cntr2 inactive
COCCCn1c(N)c(-c2nc3ccccc3n2C)c2nc3ccccc3nc21	MrgX1 agonist 60 | MrgX1 ag confirm 249% | HEK293 Ca flux inactive | HEK293 Ca counter inactive | HEK293 Ca cntr2 87
CCC(=O)OCCNc1cc(Sc2nc3ccccc3s2)c2nonc2c1[N+](=O)[O-]	none
N#CCn1c(CCl)nc2ccccc2c1=O	MrgX1 agonist 42.3 | MrgX1 ag confirm 198.2% | HEK293 Ca flux inactive | HEK293 Ca counter inactive | HEK293 Ca cntr2 inactive
COc1ccc2c(c1)CC/C(=C\Nc1ccc3c(c1)OCO3)C2=O	MrgX1 agonist 27 | MrgX1 ag confirm inactive | HEK293 Ca flux inactive | HEK293 Ca counter inactive | HEK293 Ca cntr2 inactive
C#CCOCCOCCOCCNc1nc(N2CCOCC2)nc(N2CCN(C(=O)CCCCCCCCCCNC(=O)[C@H]([C@@H](C)CC)n3cc(CCCCN=C(N)N)nn3)CC2)n1	none (no result: RGS4 block, RGS4 act)
CCOC(=O)C1CCN(CCCSc2ccccc2)CC1	none
COc1ccccc1N1CCN(C2CCCCC2NS(=O)(=O)c2ccc(Cl)cc2)CC1 (centres undefined)	MrgX1 agonist 48 | MrgX1 ag confirm 241% | HEK293 Ca flux inactive | HEK293 Ca counter inactive | HEK293 Ca cntr2 inactive
COc1ccc(C(=O)N/N=C/c2sc(N3CCOCC3)nc2-c2ccccc2)cc1OC	none
CC1(C)Cc2c(c(-c3ccco3)nc3sc4c(NCC5CCCO5)ncnc4c23)CO1 (centres undefined)	MrgX1 agonist 49 | MrgX1 ag confirm 208% | HEK293 Ca flux inactive | HEK293 Ca counter inactive | HEK293 Ca cntr2 45
CC[C@@H](C(=O)[C@@H](C)[C@@H](O)[C@H](C)CCc1ccc(C)c(O)c1C(=O)O)[C@H]1O[C@](CC)([C@H]2CC[C@](O)(CC)[C@H](C)O2)C[C@@H]1C	MrgX1 agonist 147 | MrgX1 ag confirm 909% | HEK293 Ca flux inactive | HEK293 Ca counter inactive | HEK293 Ca cntr2 198
Cc1ccccc1NC(=O)CN1CCOCC1	MrgX1 agonist 35 | MrgX1 ag confirm inactive | HEK293 Ca flux inactive | HEK293 Ca counter inactive | HEK293 Ca cntr2 inactive
O=C(Cn1nc(-c2cccc([N+](=O)[O-])c2)c2ccccc2c1=O)NCC1CCCO1 (centres undefined)	none
CCC(CC)C(=O)Nc1nnc(S(=O)(=O)N2c3ccccc3CC2C)s1 (centres undefined)	none
CCCc1cc(=O)[nH]c(SCC(=O)N(CC)c2c(N)n(Cc3ccccc3)c(=O)[nH]c2=O)n1	none
Cc1ccc(S(=O)(=O)CCC(=O)NCCc2ccc(Cl)cc2)cc1	none
CN1CCSc2ccc(C(=O)NCc3cccc(Br)c3)cc21	none
O=C(CCn1c(=S)oc2ccccc21)NC1CCCCCCC1	none
O=c1c2ccccc2sc2ccc(NCCCN3CCOCC3)cc12	MrgX1 agonist 34 | MrgX1 ag confirm 324% | HEK293 Ca flux inactive | HEK293 Ca counter inactive | HEK293 Ca cntr2 107
COc1ccc(N2C(=O)C3C(C2=O)C(C(=O)c2ccc(Cl)cc2)N2CCCC32)cc1 (centres undefined)	MrgX1 agonist 72.4 | MrgX1 ag confirm inactive | HEK293 Ca flux inactive | HEK293 Ca counter inactive | HEK293 Ca cntr2 inactive
COc1ccc(C=O)cc1OC(=O)N1CCOCC1	none
Nc1nc2ccc(S(=O)(=O)N3CCCCC3)cc2s1	MrgX1 agonist 43 | MrgX1 ag confirm 256% | HEK293 Ca flux inactive | HEK293 Ca counter inactive | HEK293 Ca cntr2 53
CCC(CC)c1nc(C#N)c(NCc2ccccc2)o1	MrgX1 agonist 27 | MrgX1 ag confirm 230% | HEK293 Ca flux inactive | HEK293 Ca counter inactive | HEK293 Ca cntr2 50
CCc1cnccc1CCC(=O)Nc1ccccc1C	none

High-throughput results deposited in PubChem BioAssay by Johns Hopkins Ion Channel Center.
